Results taken from ChEMBL document CHEMBL3580550, “Antibacterial Polyketide Heterodimers from Pyrenacantha kaurabassana Tubers” (2015).
≈ marks a conversion by molar mass, not a printed value.

Columns and labels:
Format in all cases: functional
Staphylococcus aureus [1] = experiment: Antibacterial activity against Staphylococcus aureus isolated from tibial leg ulcer patient assessed as inhibition of visible bacterial growth incubated for 24 hrs at 37 degC by broth microdilution method
Procedure, shortened: (§1)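 MICs were determined by broth microdilution against S. aureus strains maintained on Mueller Hinton agar (24 h, 37 °C). Final compound concentrations ranged from 0.39 to 100 μg/mL. Inoculum was 10^5 CFU/mL final per well, incubated 24 h at 37 °C. MIC was the lowest concentration preventing visible growth. Wells were run in triplicate and the experiment was repeated three times.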

Staphylococcus aureus [2] = experiment: Antibacterial activity against Staphylococcus aureus ATCC 29213 assessed as inhibition of visible bacterial growth incubated for 24 hrs at 37 degC by broth microdilution method; conditions: ATCC 29213, 24 h; procedure, shortened: as §1
Staphylococcus aureus [3] = experiment: Antibacterial activity against Staphylococcus aureus isolated from tibial osteomyelitis patient assessed as inhibition of visible bacterial growth incubated for 24 hrs at 37 degC by broth microdilution method; procedure, shortened: as §1
Helicobacter pylori [4] = experiment: Bactericidal activity against Helicobacter pylori J99 assessed as compound concentration causing reduction in viable colony-forming units pre-incubated for 2 hrs followed by incubation at 37 degC under microaerophilic conditions for 72 hrs
Procedure, shortened: (§2)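 H. pylori J99 came from 24 h cultures on Skirrow's medium (microaerobic, 37 °C) and was resuspended in brain heart infusion. Compound at 100 μg/mL final was mixed with 10^6 CFU/mL bacteria and held 2 h at 37 °C. Controls were BHI alone and amoxicillin at 10 μg/mL. Samples were serially 10-fold diluted in warm PBS and plated in triplicate on Skirrow's (72 h, 37 °C, microaerophilic). Kill was log10 CFU/mL (0 h) minus log10 CFU/mL (2 h).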

Helicobacter pylori [5] = experiment: Bactericidal activity against Helicobacter pylori J99 assessed as reduction in viable colony-forming units pre-incubated for 2 hrs followed by incubation at 37 degC under microaerophilic conditions for 72 hrs; procedure, shortened: as §2
Helicobacter pylori [6] = experiment: Bactericidal activity against Helicobacter pylori J99 assessed as reduction in viable colony-forming units pre-incubated for 2 hrs followed by incubation at 37 degC under microaerophilic conditions for 72 hrs relative to initial inoculum; procedure, shortened: as §2

Row | MIC (Staphylococcus aureus [2]) [µM] | MIC (Staphylococcus aureus [3]) [µM] | Compound | MIC (Staphylococcus aureus [1]) [µM] | Activity (Helicobacter pylori [4]) [µM] | log10CFU/ml (Helicobacter pylori [5]) | Activity (Helicobacter pylori [6]) [%]
1 | 8.3 (≈ 4.02 µg/mL) | 8.3 (≈ 4.02 µg/mL) | NC[C@H]1O[C@H](O[C@H]2[C@H](O)[C@@H](O[C@H]3O[C@H](CO)[C@@H](O)[C@H](N)[C@H]3O)[C@H](N)C[C@@H]2N)[C@H](O)[C@@H](O)[C@@H]1O [KANAMYCIN] | 8.3 (≈ 4.02 µg/mL) |  |  | 
2 | 89.9 (≈ 50 µg/mL) | 89.9 (≈ 50 µg/mL) | COc1cc(O)c2c(O)c3c(c(-c4c(OC)cc5c(c4O)C(=O)c4c(O)cc(C)cc4C5=O)c2c1)CC(C)OC3=O (stereo unspecified) | 89.9 (≈ 50 µg/mL) | 179.8 | 0.42 | 
3 | 10.7 (≈ 6.28 µg/mL) | 10.7 (≈ 6.28 µg/mL) | COc1cc(O)c2c(O)c3c(c(-c4c(OC)cc5c(c4O)C(=O)c4c(O)cc(C)c(OC)c4C5=O)c2c1)CC(C)OC3=O (stereo unspecified) | 2.7 (≈ 1.58 µg/mL) | 170.6 | 6 | >99.9
4 |  |  | CC1(C)S[C@@H]2[C@H](NC(=O)[C@H](N)c3ccc(O)cc3)C(=O)N2[C@H]1C(=O)O [AMOXICILLIN] |  | 274 | 0.51 | 
